The structures appear in SMILES notation. Structures can show the parent of a compound that is named as a salt. The source made the active and inactive calls. No cut-off for these calls is given here.

Experimental findings from ChEMBL document CHEMBL1140911, “Semisynthesis, biological activity, and molecular modeling studies of C-ring-modified camptothecins” (J Med Chem, 2009) are described below.

The subject of one assay is NCI-H460. Briefly: Antiproliferative activity against human NCI-H460 cells after short term exposure for 1 hr measured after 72 hrs in drug-free medium. The class given is functional, cell-based. In short, it runs like this: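 NCI-H460 human NSCLC cells grown in RPMI 1640 with 10% FCS. IC50 is the concentration giving 50% decrease in cell growth relative to untreated control.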

Assay [1] addresses T1, DNA topoisomerase 1 (Homo sapiens) (UniProt P11387).
T1 sequence (whole entry): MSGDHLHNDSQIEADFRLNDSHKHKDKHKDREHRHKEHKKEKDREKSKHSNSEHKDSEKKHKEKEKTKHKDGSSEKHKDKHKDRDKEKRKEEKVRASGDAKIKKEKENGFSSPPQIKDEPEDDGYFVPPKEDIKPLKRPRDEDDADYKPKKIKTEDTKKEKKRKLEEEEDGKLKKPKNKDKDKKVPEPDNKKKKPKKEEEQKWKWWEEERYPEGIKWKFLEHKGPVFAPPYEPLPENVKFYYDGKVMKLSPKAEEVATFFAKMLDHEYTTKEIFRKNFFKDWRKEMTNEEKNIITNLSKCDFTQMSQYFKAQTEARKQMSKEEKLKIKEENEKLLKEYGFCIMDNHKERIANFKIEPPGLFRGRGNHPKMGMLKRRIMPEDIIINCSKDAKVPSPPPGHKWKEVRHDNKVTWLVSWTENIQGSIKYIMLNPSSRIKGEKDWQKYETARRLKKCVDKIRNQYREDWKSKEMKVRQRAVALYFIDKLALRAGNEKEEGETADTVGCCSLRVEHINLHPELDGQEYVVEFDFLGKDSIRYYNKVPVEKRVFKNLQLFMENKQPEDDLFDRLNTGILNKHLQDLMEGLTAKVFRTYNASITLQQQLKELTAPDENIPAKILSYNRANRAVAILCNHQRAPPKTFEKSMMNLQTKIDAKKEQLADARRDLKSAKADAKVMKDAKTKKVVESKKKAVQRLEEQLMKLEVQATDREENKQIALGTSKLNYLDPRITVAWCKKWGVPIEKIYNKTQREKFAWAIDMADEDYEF
The assay can be described thus: Induction of human recombinant topoisomerase 1-mediated SV40 DNA cleavage at 1 to 50 uM after 30 mins by PAGE. In short, it runs like this: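 Substrate was a gel-purified 751-bp BamHI-EcoRI SV40 DNA fragment, uniquely 3′-end labeled (20 000 cpm/sample). It was reacted with full-length human recombinant topo I and drug at 1, 10 and 50 µM in 10 mM Tris-HCl pH 7.6, 150 mM KCl, 5 mM MgCl2, 15 µg/mL BSA, 0.1 mM DTT, 30 min at 37 °C. Stopped with 0.5% SDS/0.3 mg/mL proteinase K, 45 min, 42 °C. Run on denaturing 8% polyacrylamide gel and quantified by phosphorimaging. Band intensity was compared with SN38 reference.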

Consider `CC[C@@]1(O)C(=O)OCc2c1cc1n(c2=O)C(N=[N+]=[N-])(N=[N+]=[N-])c2cc3ccccc3nc2-1` (stereo not given in full), for which the 50% inhibitory concentration (IC50) in the assay on NCI-H460 came to 9.3 µM. On the same count and under the same terms, as for `CC[C@@]1(O)C(=O)OCc2c1cc1n(c2=O)[C@@H](N=[N+]=[N-])c2cc3ccccc3nc2-1`, the figure is 11.5 µM. Consider `CC[C@@]1(O)C(=O)OCc2c1cc1n(c2=O)[C@H](N=[N+]=[N-])c2cc3ccccc3nc2-1`, for which the midpoint of inhibition in the assay with NCI-H460, the IC50, lay at 6.7 µM. Also, in assay [1], the outcome was Active.

With `CC[C@@]1(O)C(=O)OCc2c1cc1n(c2=O)[C@H](N(NC(=O)OCc2ccccc2)C(=O)OCc2ccccc2)c2cc3ccccc3nc2-1`, in the assay with NCI-H460, the IC50 is 60 µM. As for `CC[C@@]1(O)C(=O)OCc2c1cc1n(c2=O)C(C)c2cc3ccccc3nc2-1` (mixture of isomers), half-maximal inhibition with NCI-H460 (IC50) was put at 5.9 µM. Further, in assay [1], the result was Active. As to `CC[C@@]1(O)C(=O)OCc2c1cc1n(c2=O)[C@H](N(NC(=O)OC(C)(C)C)C(=O)OC(C)(C)C)c2cc3ccccc3nc2-1`, in the assay with NCI-H460, the IC50 is 77 µM. In addition, the outcome in assay [1] was Active. `CC[C@@]1(O)C(=O)OCc2c1cc1n(c2=O)[C@@H](N(NC(=O)OCc2ccccc2)C(=O)OCc2ccccc2)c2cc3ccccc3nc2-1` returned an IC50 in the assay with NCI-H460 of 85 µM. Molecule `CC[C@@]1(O)C(=O)OCc2c1cc1n(c2=O)C(N)c2cc3ccccc3nc2-1` (stereo not given in full) displayed an IC50 with NCI-H460 of 30 µM. The outcome in assay [1] was Active. Taken in the same sequence, the figures for `CC[C@@]1(O)C(=O)OCc2c1cc1n(c2=O)[C@@H](F)c2cc3ccccc3nc2-1` were 56 µM and “Active”. `CC[C@@]1(O)C(=O)OCc2c1cc1n(c2=O)[C@H](F)c2cc3ccccc3nc2-1`: the IC50 with NCI-H460 is 56 µM. In addition, the result in assay [1] was Active. On to `CC[C@@]1(O)C(=O)OCc2c1cc1n(c2=O)C(CCCO)c2cc3ccccc3nc2-1` (mixture of isomers), for which the IC50 with NCI-H460 turned out to be 16 µM. Same read-out and setting: the result for `CC[C@@]1(O)C(=O)OCc2c1cc1n(c2=O)Cc2cc3c(CN(C)C)c(O)ccc3nc2-1` [TOPOTECAN HYDROCHLORIDE] reads 0.61 µM; that for `CC[C@@]1(O)C(=O)OCc2c1cc1n(c2=O)[C@@H](N(NC(=O)OC(C)(C)C)C(=O)OC(C)(C)C)c2cc3ccccc3nc2-1`, over 173 µM. `CC[C@@]1(O)C(=O)OCc2c1cc1c3nc4ccccc4cc3c3nnc2n13` gave an IC50 in the assay with NCI-H460 of 10.6 µM. The outcome in assay [1] was Active. In the assay on NCI-H460, `CC[C@@]1(O)C(=O)OCC2=C1C=C1c3nc4ccccc4cc3C3NN=C2N13` (mixture of isomers) registered an IC50 of 46.8 µM. In assay [1], the outcome was Active. Taken in the same sequence, the figures for `CCc1c2c(nc3ccc(O)cc13)-c1cc3c(c(=O)n1C2)COC(=O)[C@]3(O)CC` [7-ETHYL-10-HYDROXYCAMPTOTHECIN] were 0.13 µM and “Active”.
